Data as given in ChEMBL document CHEMBL1914453, “1,1-Diarylalkenes as anticancer agents: dual inhibitors of tubulin polymerization and phosphodiesterase 4” (Bioorg Med Chem, 2011).

Columns and labels:
[1] = Solubility of the compound at pH 7.4 after 4 hrs by UV-Vis spectrophotometry; assay type: physicochemical; settings: buffer
How it was run: (§1)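 A suspension of about 1 mg/mL (0.5 mL) in pH 5.0 or pH 7.4 buffer was stirred at 400 rpm for 4 h and then filtered. Concentration was determined by UV-vis plate reading (200–400 nm) against standard curves for each compound. Replicate measurements were made at pH 5.0.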

Phosphodiesterase 4 = Phosphodiesterase 4 (Homo sapiens, UniProt P27815+Q08499+Q07343+Q08493); test: Inhibition of human PDE4 expressed in U937 cells using [3H]cAMP as substrate after 30 mins; settings: u-937
How it was run: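 PDE4 was purified from U937 human monocytic cells by gel filtration. Reactions ran in 50 mM Tris–HCl pH 7.5 with 5 mM MgCl₂, 1 µM cAMP and 10 nM [³H]-cAMP for 30 min at 30 °C. They were stopped by boiling, treated with snake venom (1 mg/ml) and separated on ion-exchange resin. Substrate consumption stayed below 15%. IC50 values are means of at least three determinations, with SEM.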

[2] = Stability in human plasma assessed as half life by LC-MS/MS analysis; assay type: ADME, cell-free
How it was run: (§2)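 Analogs were incubated in human plasma at 37 °C and sampled at 0, 0.5, 1, 2, 3, 4, 6, 8 and 24 h. Samples were quenched in acetonitrile with 0.1% formic acid and internal standard, centrifuged, and analysed by LC–MS/MS in MRM mode on a C18 monolithic column with an aqueous acetonitrile/0.1% formic acid gradient. Percentage remaining was taken from analyte/IS peak-area ratios relative to time zero.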

[3] = Solubility of the compound at pH 5 after 4 hrs by UV-Vis spectrophotometry; assay type: physicochemical; settings: buffer; how it was run: as §1
HCT-116 [4] = test: Cytotoxicity against human HCT116 cells assessed as reduction of [3H]thymidine incorporation after 72 hrs by scintillation counting; assay type: functional, cell-based
How it was run: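 HCT-116 cells were seeded 24 h before compound and treated with serial dilutions in triplicate for 72 h at 37 °C. [³H]thymidine (1 µCi per well) was added for the last 6 h, and incorporation was read by scintillation counting. IC50 came from nonlinear sigmoidal regression (top 100%, bottom 0%, variable slope). Values are means of at least three independent determinations, with SEM from the individual IC50s.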

Plasma = test: Stability in human plasma assessed as formation of (E/Z)-3-(3-Amino-4-methoxyphenyl)-3-(3-ethoxy-4- methoxyphenyl)acrylonitrile by LC-MS/MS analysis; assay type: ADME, cell-free; how it was run: as §2
PBMC = test: Inhibition of LPS-induced TNFalpha production in human PBMC preincubated 1 hr prior to LPS stimulation measured after 18 to 20 hrs by ELISA; assay type: functional, cell-based
How it was run: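 PBMC were isolated by Ficoll-Hypaque density centrifugation and plated at 2 × 10⁵ cells in triplicate. Compounds in DMSO (0.25% final) were added 1 h before stimulation with LPS from S. abortus equi at 1 ng/ml. After 18–20 h at 37 °C in 5% CO₂, supernatant TNF-α was measured by ELISA. IC50 values are means of at least three determinations.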

[5] = Inhibition of tubulin polymerization at 10 uM after 60 mins by spectrophotometry
[6] = Inhibition of tubulin polymerization at 5 uM after 60 mins by spectrophotometry
HCT-116 [7] = test: Antitumor activity against human HCT116 cells xenografted in SCID mouse assessed as reduction in tumor volume at 20 mg/kg, ip qd measured twice weekly relative to control; assay type: functional; set-up: scale not given: the % may be the effect or the level left; settings: route intraperitoneal
How it was run: (§3)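 Female SCID mice, 6–8 weeks old, inoculated s.c. in the right hind leg with 2 × 10⁶ HCT-116 cells in sterile PBS. On day 8, mice with 75–125 mm³ tumors were randomized and dosed ip in CMC-Tween vehicle (0.5% carboxymethylcellulose, 0.25% Tween 80 in water). Tumors were measured twice weekly by caliper, volume W² × L / 2, and compared with vehicle.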

[8] = Ratio of IC50 for human PDE4 expressed in U937 cells to IC50 for human HCT116 cells; set-up: species or system HCT-116
HCT-116 [9] = test: Antitumor activity against human HCT116 cells xenografted in SCID mouse assessed as tumor growth inhibition at 20 mg/kg, ip once daily measured twice weekly relative to control; settings: HCT-116, ip, 24 h, read-out: GI
Mus musculus = test: Toxicity in SCID mouse xenografted with human HCT116 cells assessed as reduction in body weight at 20 mg/kg, ip once daily measured after day 19 relative to control; assay type: organism-based, HCT-116; set-up: dose 20 mg/kg, route intraperitoneal; scale not given: the % may be the effect or the level left; settings: in vivo
How it was run: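 SCID mice carrying s.c. HCT-116 tumors were dosed ip at 20 mg/kg once daily in CMC-Tween vehicle (0.5% carboxymethylcellulose, 0.25% Tween 80) from day 8. Health was monitored daily and body weights were compared with the vehicle group.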

HCT-116 [10] = test: Antitumor activity against human HCT116 cells xenografted in SCID mouse assessed as tumor growth inhibition at 5 mg/kg, ip once every 4 days measured twice weekly relative to control; assay type: functional; settings: HCT-116, ip, 96 h, route intraperitoneal, read-out: GI; how it was run: as §3

Row | Compound | solubility at 4 h [1] | IC50 (Phosphodiesterase 4) | half-life [2] | solubility at 4 h [3] | IC50 (HCT-116 [4]) | Stability (Plasma) | IC50 (PBMC) | inhibition [5] | inhibition [6] | Activity (HCT-116 [7]) | Ratio IC50 [8] | inhibition in vivo at 20 mg/kg (HCT-116 [9]) | Activity (Mus musculus) | inhibition in vivo at 5 mg/kg (HCT-116 [10])
1 | CCOc1cc(C(=CC#N)c2ccc(OC)c(NC(=O)[C@H](C)N)c2)ccc1OC.Cl | 0.405 mg/mL | 0.15 µM | 27 h | 1.04 mg/mL | 0.04 µM | Stable | 0.027 µM | – | – | – | – | – | – | –
2 | CCOc1cc(C(=CC#N)c2cc(OC)cc(OC)c2)ccc1OC | – | 0.054 µM | – | – | 0.034 µM | – | 0.043 µM | 59% | 48% | 16% | – | – | – | –
3 | COc1cc(OC)cc(C(=C(C)C)c2ccc(OC)c(O)c2)c1 | – | > 10 µM | – | – | 0.97 µM | – | 7 µM | – | – | – | 10 | – | – | –
4 | CCOc1cc(C(=CC#N)c2ccc(OC)c(NC(=O)CN)c2)ccc1OC.Cl | 0.205 mg/mL | 0.4 µM | 56 h | 0.356 mg/mL | 0.093 µM | Stable | 0.031 µM | 70% | 59% | – | – | 64% | 15% | –
5 | CCOc1cc(C(=CC#N)c2ccc(OC)c(N)c2)ccc1OC | < 0.003 mg/mL | 0.047 µM | – | < 0.003 mg/mL | 0.019 µM | – | 0.031 µM | 76% | 65% | – | – | – | – | –
6 | CCc1c2c(nc3ccc(OC(=O)N4CCC(N5CCCCC5)CC4)cc13)-c1cc3c(c(=O)n1C2)COC(=O)[C@]3(O)CC [IRINOTECAN] | – | – | – | – | – | – | – | – | – | – | – | – | – | 85%
